Measured values: ChEMBL document CHEMBL2016496, “The SAR development of dihydroimidazoisoquinoline derivatives as phosphodiesterase 10A inhibitors for the treatment of schizophrenia” (Bioorg Med Chem Lett, 2012)
Active and inactive are the calls of the source. The rule behind the calls is not given here.

Legend:
[1] = target: cAMP and cAMP-inhibited cGMP 3',5'-cyclic phosphodiesterase 10A (Homo sapiens, UniProt Q9Y233); experiment: Inhibition of human recombinant PDE10A assessed as inhibition of [3H]cAMP hydrolysis by scintillation proximity assay
Chain of cAMP and cAMP-inhibited cGMP 3',5'-cyclic phosphodiesterase 10A (Q9Y233 whole entry): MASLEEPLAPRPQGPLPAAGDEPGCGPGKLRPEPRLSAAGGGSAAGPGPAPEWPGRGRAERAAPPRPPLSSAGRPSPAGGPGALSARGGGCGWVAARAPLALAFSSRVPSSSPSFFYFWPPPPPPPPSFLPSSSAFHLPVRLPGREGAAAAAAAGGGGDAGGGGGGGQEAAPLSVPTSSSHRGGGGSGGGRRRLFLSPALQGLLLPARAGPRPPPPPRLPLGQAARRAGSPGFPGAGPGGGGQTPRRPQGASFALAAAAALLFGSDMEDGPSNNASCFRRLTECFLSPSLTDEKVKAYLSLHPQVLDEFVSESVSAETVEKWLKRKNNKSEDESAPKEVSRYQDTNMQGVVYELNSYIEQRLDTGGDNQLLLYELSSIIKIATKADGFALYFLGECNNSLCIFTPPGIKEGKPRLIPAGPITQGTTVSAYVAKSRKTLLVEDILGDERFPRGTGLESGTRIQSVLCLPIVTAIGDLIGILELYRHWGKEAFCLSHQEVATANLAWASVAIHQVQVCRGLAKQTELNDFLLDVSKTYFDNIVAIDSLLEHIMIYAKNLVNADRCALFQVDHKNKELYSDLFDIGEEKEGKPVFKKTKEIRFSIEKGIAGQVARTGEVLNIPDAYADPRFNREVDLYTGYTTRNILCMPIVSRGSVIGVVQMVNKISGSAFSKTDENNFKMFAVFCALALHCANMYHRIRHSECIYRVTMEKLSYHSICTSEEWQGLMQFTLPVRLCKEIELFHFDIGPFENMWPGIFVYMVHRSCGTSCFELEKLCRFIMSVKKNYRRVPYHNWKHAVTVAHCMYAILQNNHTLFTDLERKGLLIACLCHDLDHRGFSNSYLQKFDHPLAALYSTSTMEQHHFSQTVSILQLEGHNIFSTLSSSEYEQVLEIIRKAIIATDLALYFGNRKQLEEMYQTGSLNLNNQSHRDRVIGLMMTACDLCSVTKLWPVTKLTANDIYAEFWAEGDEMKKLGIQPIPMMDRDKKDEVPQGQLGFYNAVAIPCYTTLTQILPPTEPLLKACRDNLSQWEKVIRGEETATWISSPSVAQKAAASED
Procedure, shortened: (§1)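 Scintillation proximity assay on recombinant human PDEs 1–11, with [³H]cAMP as substrate and hydrolysis of cAMP to AMP as read-out. Ki values are means of two experiments.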

[2] = Clearance in monkey hepatocytes assessed per 10^6 cells; format: ADME, cell-based, Macaca mulatta, Hepatocyte; settings: rhesus monkey, read-out: CLH
[3] = target: T1, High affinity 3',5'-cyclic-AMP phosphodiesterase 7A (Homo sapiens, UniProt Q13946); experiment: Inhibition of human recombinant PDE7A1 assessed as inhibition of [3H]cAMP hydrolysis by scintillation proximity assay; procedure, shortened: as §1
T1 sequence (Q13946 whole entry): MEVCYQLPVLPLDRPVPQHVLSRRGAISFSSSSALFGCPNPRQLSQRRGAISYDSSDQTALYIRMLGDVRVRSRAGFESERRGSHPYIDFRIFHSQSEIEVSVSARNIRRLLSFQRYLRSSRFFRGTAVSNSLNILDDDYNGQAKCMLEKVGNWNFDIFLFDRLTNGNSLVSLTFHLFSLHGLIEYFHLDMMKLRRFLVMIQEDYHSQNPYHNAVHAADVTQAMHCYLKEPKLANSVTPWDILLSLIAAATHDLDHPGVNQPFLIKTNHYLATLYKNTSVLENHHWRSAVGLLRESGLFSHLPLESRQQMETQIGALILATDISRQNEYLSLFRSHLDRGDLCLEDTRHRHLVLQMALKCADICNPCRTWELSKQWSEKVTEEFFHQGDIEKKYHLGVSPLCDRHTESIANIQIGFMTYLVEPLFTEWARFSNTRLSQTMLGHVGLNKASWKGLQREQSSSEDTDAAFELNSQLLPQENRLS

[4] = Clearance in human hepatocytes assessed per 10^6 cells; format: ADME, cell-based, Hepatocyte; settings: read-out: CLH
[5] = target: T2, cGMP-inhibited 3',5'-cyclic phosphodiesterase 3A (Homo sapiens, UniProt Q14432); experiment: Inhibition of human recombinant PDE3A assessed as inhibition of [3H]cAMP hydrolysis by scintillation proximity assay; procedure, shortened: as §1
[6] = Dissociation constant, pKa of the compound; format: physicochemical
Phosphodiesterase 6 = experiment: Inhibition of human recombinant PDE6 assessed as inhibition of [3H]cAMP hydrolysis by scintillation proximity assay; format: protein assay; procedure, shortened: as §1
hERG (KCNH2) = hERG (KCNH2) (Homo sapiens, UniProt Q12809); experiment: Inhibition of human ERG at 10 uM
Chain of hERG (KCNH2) (Q12809 whole entry): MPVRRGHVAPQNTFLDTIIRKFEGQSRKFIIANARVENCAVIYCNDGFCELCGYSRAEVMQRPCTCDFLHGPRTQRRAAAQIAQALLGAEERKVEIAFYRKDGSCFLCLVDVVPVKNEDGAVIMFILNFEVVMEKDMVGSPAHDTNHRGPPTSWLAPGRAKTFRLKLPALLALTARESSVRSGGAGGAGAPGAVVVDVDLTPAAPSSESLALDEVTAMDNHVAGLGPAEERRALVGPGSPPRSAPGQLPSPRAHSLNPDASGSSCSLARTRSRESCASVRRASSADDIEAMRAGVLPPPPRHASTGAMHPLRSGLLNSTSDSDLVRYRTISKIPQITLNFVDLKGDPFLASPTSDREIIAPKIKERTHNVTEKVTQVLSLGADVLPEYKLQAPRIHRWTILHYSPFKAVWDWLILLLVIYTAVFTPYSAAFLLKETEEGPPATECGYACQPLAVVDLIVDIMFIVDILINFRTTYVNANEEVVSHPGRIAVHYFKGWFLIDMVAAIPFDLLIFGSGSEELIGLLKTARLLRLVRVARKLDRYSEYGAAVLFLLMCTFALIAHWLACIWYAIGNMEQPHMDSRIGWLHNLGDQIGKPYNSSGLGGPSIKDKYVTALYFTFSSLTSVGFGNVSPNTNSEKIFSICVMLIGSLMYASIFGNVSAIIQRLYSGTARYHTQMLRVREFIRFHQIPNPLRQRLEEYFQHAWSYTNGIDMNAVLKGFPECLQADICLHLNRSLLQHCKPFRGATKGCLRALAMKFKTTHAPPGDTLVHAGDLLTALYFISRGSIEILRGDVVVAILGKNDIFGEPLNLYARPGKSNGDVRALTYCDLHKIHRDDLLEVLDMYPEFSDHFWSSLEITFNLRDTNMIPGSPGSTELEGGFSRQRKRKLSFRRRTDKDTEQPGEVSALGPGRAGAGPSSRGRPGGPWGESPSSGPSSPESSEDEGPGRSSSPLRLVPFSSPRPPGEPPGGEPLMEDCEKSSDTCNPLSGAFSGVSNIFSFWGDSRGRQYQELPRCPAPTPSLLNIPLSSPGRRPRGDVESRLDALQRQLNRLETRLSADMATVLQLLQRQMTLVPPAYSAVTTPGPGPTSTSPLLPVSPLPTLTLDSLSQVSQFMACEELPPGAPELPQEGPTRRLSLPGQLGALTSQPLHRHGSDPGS
Procedure, shortened: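 hERG inhibition was measured on the IonWorks platform at 10 µM.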

[7] = target: Dual 3',5'-cyclic-AMP and -GMP phosphodiesterase 11A (Homo sapiens, UniProt Q9HCR9); experiment: Inhibition of human recombinant PDE11 assessed as inhibition of [3H]cAMP hydrolysis by scintillation proximity assay; procedure, shortened: as §1
Chain of Dual 3',5'-cyclic-AMP and -GMP phosphodiesterase 11A (Q9HCR9 whole entry): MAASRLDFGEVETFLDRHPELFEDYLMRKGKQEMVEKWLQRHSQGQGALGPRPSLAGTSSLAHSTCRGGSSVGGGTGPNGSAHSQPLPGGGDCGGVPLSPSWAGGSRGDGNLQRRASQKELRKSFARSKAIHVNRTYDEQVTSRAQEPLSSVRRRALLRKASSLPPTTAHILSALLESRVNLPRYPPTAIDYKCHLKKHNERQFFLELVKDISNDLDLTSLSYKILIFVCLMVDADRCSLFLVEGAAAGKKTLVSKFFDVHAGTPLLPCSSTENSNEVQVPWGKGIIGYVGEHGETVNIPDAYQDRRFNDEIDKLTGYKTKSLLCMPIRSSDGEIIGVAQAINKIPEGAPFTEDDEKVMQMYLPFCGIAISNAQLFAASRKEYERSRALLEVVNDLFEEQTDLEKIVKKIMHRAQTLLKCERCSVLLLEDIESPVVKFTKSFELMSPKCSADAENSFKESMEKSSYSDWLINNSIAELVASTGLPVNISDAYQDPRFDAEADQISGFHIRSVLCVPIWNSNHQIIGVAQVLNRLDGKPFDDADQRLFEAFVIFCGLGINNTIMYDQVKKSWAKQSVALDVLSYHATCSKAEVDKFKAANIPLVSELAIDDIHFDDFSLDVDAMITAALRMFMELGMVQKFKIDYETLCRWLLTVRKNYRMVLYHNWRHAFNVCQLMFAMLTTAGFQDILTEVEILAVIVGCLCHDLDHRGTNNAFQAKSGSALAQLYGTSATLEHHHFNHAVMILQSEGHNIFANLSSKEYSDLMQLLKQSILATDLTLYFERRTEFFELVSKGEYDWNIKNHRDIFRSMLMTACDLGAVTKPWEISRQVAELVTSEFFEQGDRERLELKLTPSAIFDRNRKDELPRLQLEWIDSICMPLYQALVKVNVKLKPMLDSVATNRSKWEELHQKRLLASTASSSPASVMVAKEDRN

Phosphodiesterase 4 = Phosphodiesterase 4 (Homo sapiens, UniProt P27815+Q08499+Q07343+Q08493); experiment: Inhibition of human recombinant PDE4 assessed as inhibition of [3H]cAMP hydrolysis by scintillation proximity assay; format: protein assay; procedure, shortened: as §1
[8] = target: cGMP-specific 3',5'-cyclic phosphodiesterase (Homo sapiens, UniProt O76074); experiment: Inhibition of human recombinant PDE5 assessed as inhibition of [3H]cAMP hydrolysis by scintillation proximity assay; procedure, shortened: as §1
Phosphodiesterase 8 = Phosphodiesterase 8 (Homo sapiens, UniProt O95263+O60658); experiment: Inhibition of human recombinant PDE8 assessed as inhibition of [3H]cAMP hydrolysis by scintillation proximity assay; format: protein assay; procedure, shortened: as §1
[9] = target: cGMP-dependent 3',5'-cyclic phosphodiesterase (Homo sapiens, UniProt O00408); experiment: Inhibition of human recombinant PDE2 assessed as inhibition of [3H]cAMP hydrolysis by scintillation proximity assay; procedure, shortened: as §1
[10] = Solubility of the compound in 2% DMSO at pH 7.4; format: physicochemical
Phosphodiesterase 1 = Phosphodiesterase 1 (Homo sapiens, UniProt P54750+Q01064+Q14123); experiment: Inhibition of human recombinant PDE1 assessed as inhibition of [3H]cAMP hydrolysis by scintillation proximity assay; format: protein assay; procedure, shortened: as §1
[11] = target: High affinity cGMP-specific 3',5'-cyclic phosphodiesterase 9A (Homo sapiens, UniProt O76083); experiment: Inhibition of human recombinant PDE9 assessed as inhibition of [3H]cAMP hydrolysis by scintillation proximity assay; procedure, shortened: as §1
Chain of High affinity cGMP-specific 3',5'-cyclic phosphodiesterase 9A (O76083 whole entry): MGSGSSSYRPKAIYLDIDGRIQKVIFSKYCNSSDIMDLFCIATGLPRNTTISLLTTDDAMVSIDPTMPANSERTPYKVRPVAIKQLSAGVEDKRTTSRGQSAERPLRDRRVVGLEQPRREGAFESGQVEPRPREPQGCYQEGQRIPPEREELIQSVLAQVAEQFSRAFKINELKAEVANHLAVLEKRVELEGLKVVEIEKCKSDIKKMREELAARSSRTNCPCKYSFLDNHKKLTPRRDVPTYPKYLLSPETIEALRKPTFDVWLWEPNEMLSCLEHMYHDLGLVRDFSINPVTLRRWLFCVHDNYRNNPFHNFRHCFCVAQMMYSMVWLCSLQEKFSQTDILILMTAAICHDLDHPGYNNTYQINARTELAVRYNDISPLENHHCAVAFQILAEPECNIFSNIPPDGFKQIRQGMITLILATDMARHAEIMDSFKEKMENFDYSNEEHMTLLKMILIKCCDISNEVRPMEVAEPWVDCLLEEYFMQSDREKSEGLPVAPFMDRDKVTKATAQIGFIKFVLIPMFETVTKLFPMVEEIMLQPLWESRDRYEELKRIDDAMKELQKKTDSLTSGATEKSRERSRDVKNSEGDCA

[12] = Clearance in rat hepatocytes assessed per 10^6 cells; format: ADME, cell-based, Hepatocyte; settings: read-out: CLH
[13] = target: T2, cGMP-inhibited 3',5'-cyclic phosphodiesterase 3A; experiment: Inhibition of human recombinant PDE3A assessed as inhibition of [3H]cAMP hydrolysis at 3 uM by scintillation proximity assay
Procedure, shortened: (§2)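 Recombinant human PDE3A or PDE7A1 was tested at a single 3 µM level in the scintillation proximity assay, with [³H]cAMP as substrate and cAMP-to-AMP hydrolysis as read-out. Results are expressed as % inhibition.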

[14] = target: T1, High affinity 3',5'-cyclic-AMP phosphodiesterase 7A; experiment: Inhibition of human recombinant PDE7A1 assessed as inhibition of [3H]cAMP hydrolysis at 3 uM by scintillation proximity assay; procedure, shortened: as §2
Rattus norvegicus = experiment: Antipsychotic activity in CD rat assessed as inhibition of MK801-induced hyperactivity at 30 mg/kg, po; format: functional, organism-based; design: dose 30 mg/kg
Procedure, shortened: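 Male CD rats were habituated to locomotor activity chambers 24 h before testing. On test day, MK-801 (0.3 mg/kg, sc) was co-administered with the PDE10 inhibitor (po) and the rats were placed in the apparatus. Inhibition is the activity of the inhibitor+MK-801 group as a percent of the vehicle+MK-801 group.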

[15] = Drug uptake in CD rat brain at 30 mg/kg, po after 1 hr; format: ADME, organism-based; design: dose 30 mg/kg, route oral

SMILES	Ki [1]	hepatocyte CLint [2]	Ki [3]	hepatocyte CLint [4]	Ki [5]	other results
COc1cc2c(cc1OC)-c1c(-c3cnco3)ncn1CC2	31 nM	67 µL/min/1e6 cells	11100 nM	25 µL/min/1e6 cells	1740 nM	
COc1cc2c(cc1OC)-c1c(-c3cnc(CN4CCCOCC4)s3)ncn1CC2	3.8 nM		3770 nM		224 nM	
COc1cc2c(cc1OC)-c1c(-c3cnc(C(=O)N(C)C(C)(C)C)s3)ncn1CC2	8.7 nM	59 µL/min/1e6 cells	243 nM	66 µL/min/1e6 cells	149 nM	pKa [6]: 4; Ki (Phosphodiesterase 6): > 2000 nM; inhibition at 10 µM (hERG (KCNH2)): 40%; Ki [7]: > 2000 nM; Ki (Phosphodiesterase 4): > 2000 nM; Ki [8]: > 2000 nM; Ki (Phosphodiesterase 8): > 2000 nM; Ki [9]: > 2000 nM; solubility [10]: > 200 µM; Ki (Phosphodiesterase 1): > 2000 nM; Ki [11]: > 2000 nM; hepatocyte CLint [12]: 49 µL/min/1e6 cells
COc1ccc(-c2ncn3c2-c2cc(OC)c(OC)cc2CC3)cc1	114 nM					
COc1cc2c(cc1OC)-c1c(-c3cccnc3)ncn1C(C)C2 (stereo not given)	12 nM					inhibition [13]: 97%
COc1cc2c(cc1OC)-c1c(-c3cccc(N4CCOCC4)c3)ncn1CC2	6.4 nM	66 µL/min/1e6 cells	7500 nM	> 14 µL/min/1e6 cells	1470 nM	hepatocyte CLint [12]: 61 µL/min/1e6 cells
COc1cccc(-c2ncn3c2-c2cc(OC)c(OC)cc2CC3)c1	30 nM	66 µL/min/1e6 cells	5540 nM	> 14 µL/min/1e6 cells	136 nM	hepatocyte CLint [12]: 61 µL/min/1e6 cells
COc1cc2c(cc1OC)-c1c(-c3cnc(N4CCOCC4)s3)ncn1CC2	26 nM		2470 nM		177 nM	
COc1cc2c(cc1OC)-c1c(-c3cnc(C)s3)ncn1CC2	186 nM					
COc1cc2c(cc1OC)-c1c(-c3cnc(C(=O)N4CCCOCC4)s3)ncn1CC2	1.5 nM		269 nM		24 nM	
CCOc1cccc(-c2ncn3c2-c2cc(OC)c(OC)cc2CC3)c1	8 nM	66 µL/min/1e6 cells	3760 nM	> 14 µL/min/1e6 cells	277 nM	hepatocyte CLint [12]: 61 µL/min/1e6 cells
COc1cc2c(cc1OC)-c1c(-c3cccc(Cl)c3)ncn1CC2	33 nM	66 µL/min/1e6 cells	6930 nM	> 14 µL/min/1e6 cells	954 nM	hepatocyte CLint [12]: 61 µL/min/1e6 cells
COc1cc2c(cc1OC)-c1c(-c3cnc(CO)s3)ncn1CC2	26 nM		4600 nM		540 nM	
COc1cc2c(cc1OC)-c1c(-c3cnc(CN4CCOCC4)s3)ncn1CC2	6.6 nM		4600 nM		148 nM	
COc1cc2c(cc1OC)-c1c(C3CCCCC3)ncn1CC2	199 nM					
COc1cc2c(cc1OC)-c1c(-c3cccnc3)nc(C)n1CC2	25 nM	26.6 µL/min/1e6 cells	5980 nM	0.4 µL/min/1e6 cells	727 nM	pKa [6]: 4; Ki (Phosphodiesterase 6): > 7950 nM; inhibition at 10 µM (hERG (KCNH2)): 29%; Ki [7]: > 7950 nM; Ki (Phosphodiesterase 4): > 7950 nM; Ki [8]: > 7950 nM; Ki (Phosphodiesterase 8): > 7950 nM; Ki [9]: > 7950 nM; solubility [10]: > 200 µM; Ki (Phosphodiesterase 1): > 7950 nM; Ki [11]: > 7950 nM; hepatocyte CLint [12]: 3.6 µL/min/1e6 cells

SMILES	Ki [1]	hepatocyte CLint [2]	Ki [3]	hepatocyte CLint [4]	Ki [5]	other results
COc1cc2c(cc1OC)-c1c(-c3ccccc3Cl)ncn1CC2	628 nM					
COc1cc2c(cc1OC)-c1c(-c3cccc(Br)c3)ncn1CC2	32 nM	66 µL/min/1e6 cells	10100 nM	> 14 µL/min/1e6 cells	1280 nM	hepatocyte CLint [12]: 61 µL/min/1e6 cells
COc1cc2c(cc1OC)-c1c(-c3cncnc3)ncn1CC2	40 nM					inhibition [14]: 13%; inhibition [13]: 14%
COc1cc2c(cc1OC)-c1c(-c3ccccc3OC)ncn1CC2	212 nM					
COc1cc2c(cc1OC)-c1c(-c3ccccc3)ncn1CC2	121 nM					
COc1cc2c(cc1OC)-c1c(-c3cncn3C)ncn1CC2	264 nM					
COc1cc2c(cc1OC)-c1c(-c3ccc(Cl)cc3)ncn1CC2	183 nM					
COc1cc2c(cc1OC)-c1c(-c3cocn3)ncn1CC2	508 nM					
COc1cc2c(cc1OC)-c1c(-c3cnc(C(=O)NC4CCOCC4)s3)ncn1CC2	4.3 nM	22.7 µL/min/1e6 cells	550 nM	1.4 µL/min/1e6 cells	828 nM	hepatocyte CLint [12]: 5.7 µL/min/1e6 cells
COc1cc2c(cc1OC)-c1c(-c3cnc(C(=O)N4CCOCC4)s3)ncn1CC2	10 nM		613 nM		99 nM	
COc1cc2c(cc1OC)-c1c(-c3ccncc3)ncn1CC2	101 nM					
COc1cc2c(cc1OC)-c1c(-c3cncs3)nc(C)n1CC2	20 nM	65.5 µL/min/1e6 cells	6120 nM	7.5 µL/min/1e6 cells	968 nM	pKa [6]: 5; Ki (Phosphodiesterase 6): > 7100 nM; inhibition at 10 µM (hERG (KCNH2)): 10%; Ki [7]: > 7100 nM; Ki (Phosphodiesterase 4): > 7100 nM; Ki [8]: > 7100 nM; Ki (Phosphodiesterase 8): > 7100 nM; Ki [9]: > 7100 nM; solubility [10]: > 150 µM; Ki (Phosphodiesterase 1): > 7100 nM; Ki [11]: > 7100 nM; hepatocyte CLint [12]: 9.2 µL/min/1e6 cells
COc1cc2c(cc1OC)-c1c(-c3cncs3)ncn1CC2			3700 nM		555 nM	pKa [6]: 4.3; Ki (Phosphodiesterase 6): > 2000 nM; inhibition at 10 µM (hERG (KCNH2)): 26%; Ki [7]: > 2000 nM; Ki (Phosphodiesterase 4): > 2000 nM; Ki [8]: > 2000 nM; Ki (Phosphodiesterase 8): > 2000 nM; Activity (Rattus norvegicus): Active; Ki [9]: > 2000 nM; solubility [10]: > 200 µM; Ki (Phosphodiesterase 1): > 2000 nM; Ki [11]: > 2000 nM; concentration at 1 h [15]: 350 ng/g
COc1cc2c(cc1OC)-c1c(-c3cnc(C(=O)NCc4ccccc4)s3)ncn1CC2	40 nM		507 nM		> 100000 nM	
COc1cc2c(cc1OC)-c1c(-c3cscn3)ncn1CC2	861 nM					
COc1cc2c(cc1OC)-c1c(-c3ccccn3)ncn1CC2	240 nM					
